From ChEMBL document CHEMBL3739406, “Trisubstituted Thieno[3,2-b]pyrrole 5-Carboxamides as Potent Inhibitors of Alphaviruses” (J Med Chem, 2015)

Tests used:
[1] = Cytotoxicity against HEK293T cells assessed as cell viability at antiviral EC50 after 24 hrs by cell titer-glo luminescent cell viability assay; assay type: cell-based, HEK-293T; conditions: human, read-out: Activity
Summary of the method: (§1)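 HEK 293T cells, 3 × 10⁴/well, seeded overnight, then exposed 24 h to compound (0.01–100 μM, triplicate) in DMEM pH 6.8 with 10% FBS. Viability read by CellTiter-Glo luminescence. Normalized to untreated (100%) and medium blank (0%); CC50 by five-parameter curve fit.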

[2] = Cytotoxicity against HEK293T cells assessed as reduction in cell viability after 24 hrs by cell titer-glo luminescent cell viability assay; assay type: cell-based, HEK-293T; conditions: human; summary of the method: as §1
Chikungunya virus [3] = experiment: Antiviral activity against Chikungunya virus infected in HEK293T cells assessed as reduction of infectivity measured at 24 hrs postinfection by gaussia luciferase reporter gene assay; assay type: functional, cell-based; conditions: HEK-293T
[4] = Selectivity index, ratio of CC50 for HEK293T cells to EC50 for Chikungunya virus infected in HEK293T cells; assay type: toxicity, cell-based, HEK-293T; conditions: human, read-out: Ratio CC50/EC50
Chikungunya virus [5] = experiment: Antiviral activity against wild type Chikungunya virus IMT infected in HEK293T cells assessed as inhibition of infectivity measured at 24 hrs postinfection by FITC/DAPI staining based array scan VTI HCS reader analysis; assay type: functional, cell-based; conditions: HEK-293T

| Compound | viability at 24 h [1] [%] | CC50 at 24 h [2] [µM] | EC50 (Chikungunya virus [3]) [µM] | selectivity ratio [4] | EC50 (Chikungunya virus [5]) [µM] | inhibition (Chikungunya virus [5]) |
| --- | --- | --- | --- | --- | --- | --- |
| COc1ccc(Cn2c(C(=O)N3CCC(C(=O)O)CC3)cc3sccc32)cc1 | > 80 | > 100 | > 100 |  |  |  |
| COc1ccc(Cn2c(C(=O)N3CCOCC3)cc3sccc32)cc1 | > 80 | > 100 | 79.7 | > 1.3 |  |  |
| COc1ccc(Cn2c(C(=O)N3CCC(C(=O)NC(C)c4ccccc4)CC3)cc3sccc32)cc1 (configuration not stated) | > 80 | > 100 | 13 | > 7.7 |  |  |
| COc1ccc(Cn2c(C(=O)N3CCCC3)cc3sccc32)cc1 | > 80 | > 100 | 35.4 | > 2.8 |  |  |
| COc1ccc(Cn2c(C(=O)N3CCNCC3)cc3sccc32)cc1 | > 80 | > 100 | 32.5 | > 3.1 |  |  |
| CCCNCc1c(C(=O)N2CCC(C(=O)NCCC)CC2)n(Cc2ccc(OC)cc2)c2ccsc12 | > 80 | > 100 | 27.7 | > 3.6 |  |  |
| CCCNCc1cc2c(cc(C(=O)N3CCC(C(=O)NCCC)CC3)n2Cc2ccc(OC)cc2)s1 | > 80 | > 100 | 40 | > 2.5 |  |  |
| COc1ccc(Cn2c(C(N)=O)cc3sccc32)cc1 | > 80 | > 100 | 36 | > 2.8 |  |  |
| COc1ccc(Cn2c(C(=O)N3CCC(C(=O)NCC4CC4)CC3)cc3sccc32)cc1 | > 80 | 24.6 | 10.4 | 2.4 |  |  |
| COc1ccc(Cn2c(C(=O)NCc3ccccc3)cc3sccc32)cc1 | > 80 | > 100 | > 100 |  |  |  |
| CCN(CC)C(=O)c1cc2sccc2n1Cc1ccc(OC)cc1 | > 80 | > 100 | 49.6 | > 2 |  |  |
| COc1ccc(Cn2c(C(=O)N3CCC(C(=O)NCc4cccc(Br)c4)CC3)cc3sccc32)cc1 | > 80 | > 100 | 10.9 | > 9.2 |  |  |
| CCCNC(=O)c1cc2sccc2n1Cc1ccc(OC)cc1 | > 80 | > 100 | > 100 |  |  |  |
| CCOC(=O)c1cc2sccc2n1Cc1ccc(OC)cc1 | > 80 | > 100 | > 100 |  |  |  |
| CCCNC(=O)C1CCN(C(=O)c2c(CNC(C)c3ccccc3)c3sccc3n2Cc2ccc(OC)cc2)CC1 (configuration not stated) | > 80 | 57.5 | 11.9 | 4.8 |  |  |
| CCCNC(=O)C1CCN(C(=O)c2cc3sc(CNC(C)c4ccccc4)cc3n2Cc2ccc(OC)cc2)CC1 (configuration not stated) | > 80 | 33.9 | 8.44 | 4 | 13.5 | Dose-dependent effect |
| COc1ccc(Cn2c(C(=O)N3CCC(C(=O)NCCC(C)C)CC3)cc3sccc32)cc1 | > 80 | 30.9 | 11 | 2.8 |  |  |
| COc1ccc(Cn2c(C(=O)N3CCN(Cc4ccccc4)CC3)c(COCc3ccccc3)c3sccc32)cc1 | > 80 | > 100 | > 100 |  |  |  |
| CCCNC(=O)C1CCN(C(=O)c2c(Br)c3sccc3n2Cc2ccc(OC)cc2)CC1 | > 80 | 31.6 | 7.75 | 4.1 | 14 | Dose-dependent effect |
| COc1ccc(Cn2c(C(=O)N3CCC(C(N)=O)CC3)cc3sccc32)cc1 | > 80 | > 100 | 70.9 | > 1.4 |  |  |

| Compound | viability at 24 h [1] [%] | CC50 at 24 h [2] [µM] | EC50 (Chikungunya virus [3]) [µM] | selectivity ratio [4] | EC50 (Chikungunya virus [5]) [µM] | inhibition (Chikungunya virus [5]) |
| --- | --- | --- | --- | --- | --- | --- |
| COc1ccc(Cn2c(C(=O)N3CCC(C(=O)NCCc4ccccc4)CC3)cc3sccc32)cc1 | > 80 | > 100 | 11.1 | > 9 |  |  |
| COc1ccc(Cn2c(C(=O)N3CCN(Cc4ccccc4)CC3)cc3sc(C(=O)c4ccccc4)cc32)cc1 | > 80 | > 100 | > 100 |  |  |  |
| COc1ccc(Cn2c(C(=O)N3CCN(Cc4ccccc4)CC3)cc3sc(CNC(C)c4ccccc4)cc32)cc1 (configuration not stated) | > 80 | > 100 | 9.44 | > 11 | 25.5 | Dose-dependent effect |
| COc1ccc(Cn2c(C(=O)O)cc3sccc32)cc1 | > 80 | > 100 | > 100 |  |  |  |
| COc1ccc(Cn2c(C(=O)N3CCN(Cc4ccccc4)CC3)cc3sc(-c4ccccc4)cc32)cc1 | > 80 | > 100 | 42.4 | > 2.4 |  |  |
| COc1ccc(Cn2c(C(=O)N3CCN(Cc4ccccc4)CC3)c(CNC(C)c3ccccc3)c3sccc32)cc1 (configuration not stated) | > 80 | > 100 | 23 | > 4.3 |  |  |
| CCCNC(=O)C1CCN(C(=O)c2cc3sc(C(C)=O)cc3n2Cc2ccc(OC)cc2)CC1 | > 80 | > 100 | 20.9 | > 4.8 |  |  |
| COc1ccc(Cn2c(C(=O)N3CCN(Cc4ccccc4)CC3)cc3sccc32)cc1 | > 80 | > 100 | 41.7 | > 2.4 |  |  |
| COc1ccc(Cn2c(C(=O)N3CCN(Cc4ccccc4)CC3)cc3sc(COCc4ccccc4)cc32)cc1 | > 80 | > 100 | > 100 |  |  |  |
| COc1ccc(Cn2c(C(=O)N3CCN(Cc4ccccc4)CC3)cc3sc(C(C)=O)cc32)cc1 | > 80 | > 100 | 17 | > 5.9 |  |  |
| COc1ccc(Cn2c(C(=O)NC(C)c3ccccc3)cc3sccc32)cc1 (configuration not stated) | > 80 | > 100 | > 100 |  |  |  |
| CCOC(=O)C1CCN(C(=O)c2cc3sccc3n2Cc2ccc(OC)cc2)CC1 | > 80 | 39 | 13.1 | 3 |  |  |
| COc1ccc(Cn2c(C(=O)N3CCCCC3)cc3sccc32)cc1 | > 80 | > 100 | 49.7 | > 2 |  |  |
| CCCCC(=O)C1CCN(C(=O)c2cc3sccc3n2Cc2ccc(OC)cc2)CC1 | > 80 | 38.9 | 13.3 | 2.9 |  |  |
| CCCNC(=O)C1CCN(C(=O)c2c(CO)c3sccc3n2Cc2ccc(OC)cc2)CC1 | > 80 | > 100 | 47.6 | > 2.1 |  |  |
| CCCNC(=O)C1CCN(C(=O)c2c(CNCc3ccccc3)c3sccc3n2Cc2ccc(OC)cc2)CC1 | > 80 | 77.6 | 15.4 | 5 |  |  |
| COc1ccc(Cn2c(C(=O)N3CCC(C(=O)NCc4ccccc4)CC3)cc3sccc32)cc1 | > 80 | > 100 | 12.3 | > 8.1 |  |  |
| CCCNC(=O)C1CCN(C(=O)c2cc3sc(CNCc4ccccc4)cc3n2Cc2ccc(OC)cc2)CC1 | > 80 | 46.8 | 11.2 | 4.2 |  |  |
| CCCNC(=O)C1CCN(C(=O)c2cc3sc(C(=O)c4ccccc4)cc3n2Cc2ccc(OC)cc2)CC1 | > 80 | > 100 | > 100 |  |  |  |
